These results are taken from ChEMBL document CHEMBL1151889, “4,4-Dimethyl-1,2,3,4-tetrahydroquinoline-based PPARalpha/gamma agonists. Part. II: Synthesis and pharmacological evaluation of oxime and acidic head group structural variations” (Bioorg Med Chem Lett, 2009).

What is called EC50 is the midpoint of the concentration-response curve. By Ki is commonly meant a dissociation constant, usually derived from enzyme kinetics or from competition with a known ligand.

The target of data set [1] is T1, Peroxisome proliferator-activated receptor gamma (Homo sapiens, UniProt P37231).
T1 sequence (P37231 whole entry): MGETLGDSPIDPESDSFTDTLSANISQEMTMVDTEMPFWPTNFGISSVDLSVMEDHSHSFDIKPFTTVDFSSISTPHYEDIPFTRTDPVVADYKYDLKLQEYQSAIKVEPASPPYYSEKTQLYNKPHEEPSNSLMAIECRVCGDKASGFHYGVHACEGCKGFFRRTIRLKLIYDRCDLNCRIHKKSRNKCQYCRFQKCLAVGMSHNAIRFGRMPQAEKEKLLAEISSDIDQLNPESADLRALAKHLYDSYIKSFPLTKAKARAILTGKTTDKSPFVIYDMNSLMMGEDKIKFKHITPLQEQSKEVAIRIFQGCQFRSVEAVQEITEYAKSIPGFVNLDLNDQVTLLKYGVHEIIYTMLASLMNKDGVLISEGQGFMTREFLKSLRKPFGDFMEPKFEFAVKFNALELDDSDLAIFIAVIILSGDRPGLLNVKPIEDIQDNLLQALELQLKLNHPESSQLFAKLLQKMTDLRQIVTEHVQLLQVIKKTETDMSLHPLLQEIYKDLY
Briefly: Agonist activity at human PPARgamma by Gal4 transactivation assay. Format: functional.

For data set [2], the target named is T1, Peroxisome proliferator-activated receptor gamma. Briefly: Displacement of [3H]rosiglitazone from human PPARgamma receptor. (Displacement assays read how much labelled ligand stays bound in the presence of the test substance.)
The target of data set [3] is T2, Peroxisome proliferator-activated receptor alpha (Homo sapiens) (UniProt Q07869).
T2 sequence (whole entry): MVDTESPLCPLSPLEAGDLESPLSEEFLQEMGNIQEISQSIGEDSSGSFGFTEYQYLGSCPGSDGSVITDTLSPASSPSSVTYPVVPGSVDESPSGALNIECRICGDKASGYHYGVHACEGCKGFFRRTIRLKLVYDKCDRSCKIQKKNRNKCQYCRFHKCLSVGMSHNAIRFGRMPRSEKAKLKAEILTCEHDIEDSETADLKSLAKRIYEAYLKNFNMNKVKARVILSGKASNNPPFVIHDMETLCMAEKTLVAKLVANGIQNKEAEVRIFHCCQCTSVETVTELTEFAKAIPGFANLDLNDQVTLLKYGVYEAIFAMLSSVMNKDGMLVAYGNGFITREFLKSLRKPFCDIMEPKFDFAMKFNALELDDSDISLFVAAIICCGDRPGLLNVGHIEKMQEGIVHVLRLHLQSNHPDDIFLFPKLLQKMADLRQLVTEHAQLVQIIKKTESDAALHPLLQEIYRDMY
Nature of the data set: Agonist activity at human PPARalpha at transactivation EC50 by Gal4 transactivation assay relative to at 10 uM WY-14643.

A further data set has as its system Caco-2. Nature of the data set: Absorption in human Caco-2 cells. The class given is ADME, cell-based. Further details: concentration or dose not given beside the values; call rule not given here.
Data set [4] concerns the target T3, Peroxisome proliferator-activated receptor alpha (Homo sapiens, UniProt Q07869).
T3 sequence (Q07869 whole entry): T2 sequence (whole entry)
Nature of the data set: Agonist activity at human PPARalpha by Gal4 transactivation assay. The class given is functional.

Data set [5] concerns Mus musculus. Briefly: Effect on bodyweight in po dosed C57BL/6J ob/ob mouse assessed as body weight gain relative to untreated control. The class given is functional. In outline:
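Male C57BL/6J ob/ob mice (n = 8–12 per dose) were randomized on glycemia and gavaged with 3 mg/kg daily for four days, between 3 and 5 pm, as a suspension in 1% hydroxyethyl cellulose (2.5 ml/kg). Body weight gain was each mouse's end-of-study minus starting weight. Groups were compared with control by ANOVA and one-tailed Dunnett's test.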

The test system of data set [6] is Mus musculus. Nature of the data set: Lipid lowering effect in po dosed C57BL/6J ob/ob mouse assessed as triglyceride level relative to untreated control. Format: functional. In outline: (§1)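 Male C57BL/6J ob/ob mice (n = 8–12 per dose) were gavaged with 3 mg/kg daily for four days in 1% hydroxyethyl cellulose (2.5 ml/kg). On day five, heparinized retro-orbital plasma was collected under CO₂ anaesthesia. Plasma level was expressed as percent change from the mean of vehicle-treated mice. Groups were compared by ANOVA and one-tailed Dunnett's test.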

The test system of data set [7] is Mus musculus. Briefly: Glucose lowering effect in po dosed C57BL/6J ob/ob mouse assessed as insulin level relative to untreated control. Format: functional. In outline:
as §1

Data set [8] relates to Liver microsomes. Nature of the data set: Metabolic stability in human hepatocyte microsomes. Format: ADME, Microsome.
For data set [9], the system named is Liver microsomes. Briefly: Metabolic stability in rat hepatocyte microsomes. The class given is ADME, Microsome.

On to `CO/N=C(\c1ccccc1)c1ccc2c(c1)C(C)(C)CCN2CCOc1ccc(C[C@H](Nc2ccccc2C(=O)c2ccccc2)C(=O)O)cc1`, for which the half-maximal effective concentration (EC50) was determined as 14 nM in [1] (read-out: EC50) and 10000 nM in data set [4] (read-out: EC50). Further, the Ki in data set [2] came out at 54 nM. For the same compound, the Activity in [3] was determined as 11%; in the data set on Caco-2, 22%.

As for `CN(CCOc1ccc(CC2SC(=O)NC2=O)cc1)c1ccccn1` (stereo unspecified) [ROSIGLITAZONE], the Activity with Mus musculus [5] is recorded as 0.56%; with Mus musculus [6], -56%; in the data set with Mus musculus [7], -55%; in the data set with Caco-2, 100%. Besides, the values for the Stability with Liver microsomes [8] and in the data set with Liver microsomes [9] were 21% and 45%, respectively.

Consider `CCO[C@@H](Cc1ccc(OCCN2CCC(C)(C)c3cc(/C(=N/OCC4CC4)c4ccccc4)ccc32)cc1)C(=O)O`, for which the EC50 was found to be 7.52 nM in data set [1] (read-out: EC50) and 9 nM in data set [4] (read-out: EC50). In addition, the Activity in the data set on Mus musculus [5] is 107%; in [3], 145%; with Mus musculus [6], -2%; with Mus musculus [7], -2%; with Caco-2, 93%. In addition, affinity in [2] was put at a Ki of 254 nM. The Stability in the data set with Liver microsomes [8] amounted to 84%; in the data set on Liver microsomes [9], 32%.

On to `CCO[C@@H](Cc1ccc(OCCN2CCC(C)(C)c3cc(/C(=N/OC)c4ccccc4)ccc32)cc1)C(=O)O`, for which the Activity with Mus musculus [5] was -33%; in the data set with Mus musculus [6] it was -5%; in the data set with Mus musculus [7] it was -20%; in the data set with Caco-2 it was 100%. Moreover, the Stability in the data set with Liver microsomes [8] and in the data set on Liver microsomes [9] was 0% in each case.

On to `CCO[C@@H](Cc1ccc(OCCN2CCC(C)(C)c3cc(/C(=N/OCc4ccccc4)c4ccccc4)ccc32)cc1)C(=O)O`, for which the 50% effective concentration (EC50) turned out to be 7 nM in data set [1] (read-out: EC50) and 34 nM in [4] (read-out: EC50). Moreover, the Activity with Mus musculus [5] is 0.23%; in data set [3], 137%; with Mus musculus [6] it was -27%; in the data set on Mus musculus [7], 51%; with Caco-2 it was 90%. For the same compound, in [2], the Ki is 18.4 nM. Further, the Stability in the data set with Liver microsomes [8] was found to be 59%; in the data set on Liver microsomes [9] it was 35%.

In the case of `C=CCO/N=C(\c1ccccc1)c1ccc2c(c1)C(C)(C)CCN2CCOc1ccc(C[C@H](OCC)C(=O)O)cc1`, the concentration giving a half-maximal response (EC50) in data set [1] (read-out: EC50) amounted to 13 nM; in [4] (read-out: EC50), 73 nM. Moreover, affinity in data set [2] was put at a Ki of 54.2 nM. The Activity in [3] was 152%; in the data set with Caco-2, 95%. For the same compound, the Stability with Liver microsomes [8] was 47%; in the data set with Liver microsomes [9], 20%.

On to `CCOC(=O)N(CC(=O)O)Cc1ccc(OCCN2CCC(C)(C)c3cc(/C(=N/OC)c4ccccc4)ccc32)cc1`, for which the figures for the EC50 in data set [1] (read-out: EC50) and in [4] were 10000 nM and “Not Active”, respectively. In data set [2], the inhibition constant Ki was more than 10000 nM.

Take `CO/N=C(\c1ccccc1)c1ccc2c(c1)C(C)(C)CCN2CCOc1ccc(C[C@H](OC(C)=O)C(=O)O)cc1`: the EC50 entry in data set [1] and in data set [4] was “Not Active” in each case. For the same compound, the Ki in data set [2] was more than 10000 nM.

`CO/N=C(\c1ccccc1)c1ccc2c(c1)C(C)(C)CCN2CCOc1ccc(C[C@H](OCC(F)(F)F)C(=O)O)cc1`: the EC50 came out at 125 nM in [1] (read-out: EC50) and 1000 nM in [4] (read-out: EC50). Besides, the Activity in the data set with Mus musculus [5] was 304%; in [3], 50%; with Mus musculus [6], 9%; in the data set with Mus musculus [7], -17%; in the data set with Caco-2 it was 100%. Also, the Ki in [2] worked out at 33 nM. Further, the results for the Stability in the data set with Liver microsomes [8] and in the data set with Liver microsomes [9] were 27% and 18%, respectively.

Take `CCO[C@@H](Cc1ccc(OCCc2ccc(OS(C)(=O)=O)cc2)cc1)C(=O)O` [TESAGLITAZAR]: the Activity is listed as 1.9% in the data set with Mus musculus [5], -60% in the data set with Mus musculus [6], -94% in the data set on Mus musculus [7] and 78% in the data set with Caco-2. Moreover, the Stability in the data set on Liver microsomes [8] stood at 100%; with Liver microsomes [9], 97%.
